# MC4R ag barr: human MC4R agonism via beta-arrestin | P32245 | U2OS MC4R beta-arrestin complementation, luminescence; percent of melanotan II response, DMSO zero | activation, % at 8.9 µM | 360,000 tested, 0.98% active;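 active = activation above a per-plate cutoff, the mean activation of sample wells on that plate plus 3 SD, cut at about 8% in these data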
# MC4R antagonist: human MC4R antagonism in cAMP assay | AID 540295 | MC4R-expressing cells, MTII-stimulated cAMP, LANCE TR-FRET | 360,000 tested, 0.48% active | inhibition, % at 6.5 µM | P32245;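 active = inhibition above its plate's cutoff, the mean of tested wells on that plate plus 3 SD, cut at about 29% in these data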;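 note: 0% = Melanotan II alone and 100% = Melanotan II plus saturating MCL0020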
#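 Assay system: U2OS-MC4R stable cell line; Also added: Melanotan II; Technique: Eu-cAMP/anti-cAMP TR-FRET, emission 671 nm; Times: 30-min compound, 1-h challenge, 1-h detection, room temperature.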
# AI-2 QS modul: modulators of Vibrio harveyi AI-2 quorum sensing system; Vibrio harveyi JMH597 AI-2 luminescence/OD600 ratio, 9 h; stronger effect = lower value; strain lacks LuxN and CqsS sensors; 0 = neutral-control median; activity change, % at 7.5 µM; 300,000 tested, 0.4% active; in the data active = activity change below about -75%, passing the limit was not always enough;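 note: luminescence divided by OD600 gain over 9 h not by final OD600 alone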
# NTR1 agonist: agonists of human neurotensin receptor NTR1 | P30989 | NTR1-U2OS beta-arrestin-GFP spot imaging, agonist mode | activation, % at 20 µM | 330,000 tested, 0.17% active;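 active = activation at or above 40% of the spot to cytoplasm intensity ratio, with at least 20 cells analyzed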;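 note: 0% = DMSO without peptide and 100% = 100 nM NTR1 peptide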
# Target sequence (P30989 whole entry, looked up): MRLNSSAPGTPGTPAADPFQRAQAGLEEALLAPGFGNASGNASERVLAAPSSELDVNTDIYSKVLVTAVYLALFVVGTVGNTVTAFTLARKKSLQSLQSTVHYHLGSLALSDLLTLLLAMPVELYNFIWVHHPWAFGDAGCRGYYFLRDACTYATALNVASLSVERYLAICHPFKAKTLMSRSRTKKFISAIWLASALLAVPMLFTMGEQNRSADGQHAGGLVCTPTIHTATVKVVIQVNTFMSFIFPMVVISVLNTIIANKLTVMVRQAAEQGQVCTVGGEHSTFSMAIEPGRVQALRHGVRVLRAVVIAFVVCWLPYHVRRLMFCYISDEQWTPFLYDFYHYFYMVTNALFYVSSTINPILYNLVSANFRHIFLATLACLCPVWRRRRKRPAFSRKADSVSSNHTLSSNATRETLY
# * marks the source's active call; other numbers are inactive results; . = no result shown. A selection: hits, their analogues and other compounds. The true share with any hit is near 1.8%.
SMILES,MC4R ag barr,MC4R antagonist,AI-2 QS modul,NTR1 agonist
O=C1CN(/N=C/c2ccc([N+](=O)[O-])o2)C(=O)N1,-0.5,-8.3,-89.3*,1.1
O=C(C#Cc1ccccc1)c1ccco1,-2.4,-2.1,-94.3*,4.5
CC(C)CCNC(=O)NC(=O)CSc1nnc(-c2ccccc2Br)o1,8.4*,8.9,20.8,5.8
Cc1ccccc1C(=O)Nc1nnc(-c2ccc(F)cc2)o1,-0.4,20.5,-82.2*,-1.9
O=C(C#Cc1ccccc1)Nc1ccccc1F,0.6,-0.7,-86.9*,-1.7
Cc1ccc(CSc2nnc(NC(=O)Cn3cnc4ccccc4c3=O)s2)cc1,-0.5,10.7,-16.5,2.6
Fc1ccc(NC(=S)NC2CCN(Cc3ccccc3)CC2)cc1,-0.4,10.8,-14.6,0.6
CC(=O)Nc1ccc2c(c1)Cc1c(F)cccc1-2,-1.3,-0.3,.,.
O=c1cc(-c2c(F)c(F)c(F)c(F)c2F)oc2c(F)c(F)c(F)c(F)c12,.,.,-78.5*,26.3
CCc1ccccc1NC(=O)Cn1nc(C(F)(F)F)c2c1CCC2,0.4,-3.1,22.4,-0.1
COc1ccc(CSc2nnc3[nH]c(=O)cc(N)n23)cc1,2.4,-7.8,-79.6*,0.0
C=CCn1c(SCC(=O)Nc2ccc(OC)cc2)nnc1-c1cnccn1,-0.8,-5.2,10.4,0.3
COc1ccc(C(C)=O)cc1CN1C(=O)C(C)ON=C1c1ncccc1C (stereo not given),0.4,3.3,.,.
FC(F)(F)c1nc(NCc2ccccc2)c2nnn(Cc3ccccc3)c2n1,8.4*,-8.2,-3.0,5.9
c1ccc(CC[C@@H]2CC[C@@H](CCc3ccccc3)N2)cc1,8.4*,-2.3,.,-0.4
CCOc1ccc(C(=O)Nc2ccc(Cl)cn2)cc1Cl,8.3*,-1.0,6.2,0.0
CC1OC(CC(=O)O)CC2=C1C(=O)c1c(O)cccc1C2=O (stereo not given),-2.9,40.4*,.,.
CCOC(=O)c1ccc(NS(=O)(=O)c2ccc3oc(=O)[nH]c3c2)cc1,1.1,13.1,47.7,-0.7
COc1ccc(C2Nc3ccccc3C(=O)N2c2ccccc2)cc1CSc1ccccn1 (stereo not given),-1.2,17.6,20.4,1.9
COc1ccc(N2C(=O)[C@@H]3[C@H](C2=O)[C@H]2C=CC=NN2[C@@H]3C(=O)Nc2ccc(Cl)cc2)cc1,-2.4,29.3*,5.3,0.8
O=C(Nc1ccc(SC(F)F)cc1)c1ccc2nccnc2c1,1.0,0.7,-70.2,0.9
Cc1ccc(C)c(N2CCN(S(=O)(=O)c3cc4c(cc3C)NC(=O)CO4)CC2)c1,1.7,6.0,44.6,21.7
Cc1ccc(C)c(NC(=S)N2CCN(c3cccc(C(F)(F)F)c3)CC2)c1,9.1*,8.5,20.3,1.4
CC1(Oc2cccc(F)c2)CCN(Cc2ccc(-c3ccccn3)cc2)C1 (stereo not given),8.6*,10.3,.,.
Cc1nc(N)nc(N)c1/C=C/C(C)(C)c1ccc(Cl)cc1,-0.4,-3.8,-89.1*,.
SMILES,MC4R ag barr,MC4R antagonist,AI-2 QS modul,NTR1 agonist
COCC(C)n1c(SCC(=O)N2CC(=O)Nc3ccccc32)nc2ccccc2c1=O (stereo not given),0.1,12.1,.,-1.9
CCN(c1ccc(OC)cc1)S(=O)(=O)c1csc(C(=O)N2CCCC2)c1,-1.1,4.9,6.2,1.1
O=C(Nc1ccc(Oc2ccccc2)cc1)c1csc(COCCO)n1,-0.2,-2.8,.,.
C=CCN1CN(S(=O)(=O)c2cccc(Cl)c2)c2nc3ccccc3nc21,-2.6,2.1,14.2,-0.1
CC1(c2ccc(OC(F)F)cc2)NC(=O)N(CC(=O)Nc2ccc(F)cc2)C1=O (stereo not given),0.0,8.9,-93.7*,1.7
COc1ccccc1OCCNC(=O)c1ccc(S(=O)(=O)N(C)C)cc1,1.3,8.0,-5.7,-0.4
NC1=NC[C@H](CC2CCCCC2)N1CCc1cc(C(F)(F)F)cc(C(F)(F)F)c1,9.3*,10.2,12.8,5.9
Cc1ccccc1C(=O)Nc1nc(SCc2ccc(Cl)cc2)n[nH]1,8.7*,-8.8,-2.3,6.3
COc1ccc(C(=O)Nc2ccc(SC(F)F)cc2)cc1,3.4,3.0,24.3,2.2
Clc1ccc(CSc2nnc(-c3c[nH]c4ccccc34)o2)cc1,8.6*,9.4,-77.4*,13.8
Cc1cc(C)c(NC(=O)c2ccccc2CCc2ccccc2)c(C)c1,28.9*,0.4,0.1,4.3
